# Compound activity deposited in PubChem by Sanford-Burnham Center for Chemical Genomics.
# Most compounds without a hit are left out; they make up all but 2.4% or so of the library.
# NadD block: inhibitors of Staphylococcus aureus NadD; inhibition, % at 20 µM; purified NadD enzyme, colorimetric absorbance read-out; 360,000 compounds, 0.78% hits; in the data active = inhibition above about 26%
# Scp1 inh: inhibitors of human Scp-1 phosphatase; 340,000 compounds, 0.88% hits; Q9GZU7; Recombinant Scp1, phosphopeptide, malachite green phosphate absorbance; AID 493091; inhibition, % at 20 µM;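 active = inhibition above about 50% at 20 µM, limit read from the data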;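 note: plate controls were DMSO wells with enzyme for no effect and wells lacking enzyme for full effect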
#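 Test system – truncated SCP-1 phosphatase (76-261aa) · Reagent – Phosphorylated 17-residue peptide substrate · Incubation – 45 min room-temperature reaction, 5 min colour, 30 min stabiliser · Detection – colorimetric phosphate reagent with accelerator and stabiliser, absorbance at 630 nm · Measure – % inhibition at 20 µM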
# LMPTP inh: LMPTP (human) inhibition | recombinant LMPTP-A, OMFP fluorogenic substrate, fluorescence intensity | P24666 | 360,000 compounds, 0.22% hits | inhibition, % at 20 µM;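 active = compounds that cut the enzyme signal by at least half of the control window in the single-dose screen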;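 note: plate controls were DMSO wells with enzyme plus substrate for no effect and substrate without enzyme for full effect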
#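 material = LMPTP-A | quantity = 0.625 nM enzyme | reagent = OMFP substrate, 400 µM final | buffer or medium = Bis-Tris pH 6.0, DTT, detergent | detection = endpoint fluorescence intensity from OMFP dephosphorylation | dosing = single 20 µM dose | read-out basis = % inhibition relative to no-enzyme and uninhibited control wells | control set = no-enzyme and uninhibited controls | timing = 50 min at room temperature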
# STEP inh: inhibitors of human striatal-enriched phosphatase STEP; P54829; recombinant STEP, OMFP fluorogenic substrate, fluorescence; inhibition, % at 20 µM; 360,000 compounds, 0.25% hits;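 active = inhibition at 20 µM, scaled per plate between control wells, above about 37%, limit read from the data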;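 note: 0% = DMSO with enzyme and substrate and 100% = substrate only without enzyme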
# Target sequence (P54829 whole entry, looked up): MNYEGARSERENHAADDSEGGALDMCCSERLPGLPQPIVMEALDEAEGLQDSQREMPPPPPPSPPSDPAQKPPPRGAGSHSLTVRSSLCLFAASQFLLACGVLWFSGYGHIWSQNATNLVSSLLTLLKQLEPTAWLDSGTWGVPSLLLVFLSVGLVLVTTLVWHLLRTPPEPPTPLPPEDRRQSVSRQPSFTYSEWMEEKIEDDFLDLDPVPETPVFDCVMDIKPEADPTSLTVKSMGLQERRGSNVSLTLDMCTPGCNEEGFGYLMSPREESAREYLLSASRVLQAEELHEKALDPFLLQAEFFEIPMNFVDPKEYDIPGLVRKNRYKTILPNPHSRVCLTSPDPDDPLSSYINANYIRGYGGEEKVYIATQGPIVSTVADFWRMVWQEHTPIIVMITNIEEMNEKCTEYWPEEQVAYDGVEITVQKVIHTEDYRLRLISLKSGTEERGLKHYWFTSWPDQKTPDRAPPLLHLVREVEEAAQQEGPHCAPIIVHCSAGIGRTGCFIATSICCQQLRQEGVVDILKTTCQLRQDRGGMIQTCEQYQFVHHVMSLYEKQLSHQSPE
#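 Material: STEP (striatal-enriched tyrosine phosphatase) enzyme, cell-free; Compound dosing: 20 µM single dose in 1% DMSO; Technique: fluorescence read at 480 nm ex / 540 nm em; Times: reaction 20 min, ambient temperature; Medium: 50 mM Bis-Tris pH 6.0 with 2.5 mM DTT and 0.005% Tween 20; Also added: OMFP at 25 µM.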
# SUMO1 PPI mod: SUMO1-SIM interaction modulation. P63165. SUMO1 binding to a labelled peptide, TR-FRET, 1 h. inhibition, % at 20 µM. 360,000 compounds, 0.33% hits. AID 602429; in the data active = inhibition above about 37%
# Target sequence (P63165 whole entry, looked up): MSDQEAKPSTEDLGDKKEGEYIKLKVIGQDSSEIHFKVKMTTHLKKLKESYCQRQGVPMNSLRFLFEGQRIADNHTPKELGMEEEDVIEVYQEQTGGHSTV
# DNMT1 inh: DNMT1 (human) enzyme inhibition; 360,000 compounds, 0.83% hits; inhibition (reported as % activation of signal), % at 10 µM; DNMT1 molecular beacon, Hinp1I cleavage, fluorescence; P26358; in the data active = inhibition above about 50%
# Scp-1 conf: Scp-1 (human) inhibition, single-dose confirmed; shares compounds with Scp1 inh; recombinant SCP-1 catalytic domain, phosphate release, malachite green absorbance; inhibition, % at 20 µM; 2,500 compounds, 61% hits; AID 540281;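 note: plate controls were DMSO with enzyme for no effect and buffer wells lacking enzyme for full effect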
# Scp-1 MG ctr: counter-screen for Scp-1 inhibitors: colorimetric interference. Colorimetric interference counterscreen, malachite green absorbance 630 nm. shares compounds with Scp1 inh. 2,500 tested, under 10 active. apparent inhibition (interference), % at 20 µM;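 note: compounds added after enzyme reaction finished so only phosphate colour detection is probed; plate controls were DMSO wells with completed Scp-1 reaction for no effect and substrate wells lacking enzyme for full effect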
# Scp1 DSF: binds human Scp-1, shifting its melting temperature; thermal shift relative to vanadate control, % at 40 µM; 1,500 compounds, 25% hits; AID 540329; Recombinant SCP1, Sypro Orange thermal shift Tm; shares compounds with Scp1 inh;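 active = substances whose mean melting-temperature shift, as a percentage of the reference inhibitor's shift, reaches about 5.3%, limit read from the data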;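 note: 0% = Tm of DMSO wells and 100% = Tm with sodium orthovanadate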
# An asterisk follows results filed as active; . = not tested or not shown.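 Rule for the calls, unless noted: active = inhibition of at least 30% at 20 µM; inactive = the rest.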
SMILES,NadD block,Scp1 inh,LMPTP inh,STEP inh,SUMO1 PPI mod,DNMT1 inh,Scp-1 conf,Scp-1 MG ctr,others
Cc1cc(Cl)c(S(=O)(=O)NC(C(=O)O)C(C)C)cc1OCC(=O)NC1CCCCC1 (stereo not given),4,54*,-2,1,3,-3,43*,-15,Scp1 DSF=0
O=C(NCCN1CCCCC1)Nc1cccc(C(F)(F)F)c1,-11,0,1,3,-14,-4,.,.,
CCCc1cc(SCC(=O)Nc2c(C)n(C)n(-c3ccccc3)c2=O)n2c(nc3ccccc32)c1C#N,.,98*,.,.,.,.,84*,-8,Scp1 DSF=-5
COc1ccc(-c2ccc3oc(-c4ccc(OC)cc4)c(C#CC4(O)CCCCC4)c3c2)cc1,22,73*,5,0,7,-13,42*,-26,Scp1 DSF=-2
COc1ccc(/C=C/C(=O)OCC(=O)Nc2cc(S(=O)(=O)N(C)C)ccc2Cl)cc1,-3,-3,-1,-1,2,2,.,.,
CCn1cc(C(=O)O)c(=O)c2cc(F)c(N3CCN(C(=S)Nc4ccccc4OC)CC3)cc21,4,1,22,1,2,1,.,.,
COc1c(C)cc(Br)cc1C(=O)Nc1ccc(Cc2ccncc2)cc1,5,1,3,0,-5,-2,.,.,
COc1cc(OC)c(/C=N/NC(=O)Cn2nc([N+](=O)[O-])cc2C)c(OC)c1,-1,-5,0,0,-7,-4,.,.,
CC(=O)Cc1nsc(NC(=O)c2ccc(-c3ccc(Cl)cc3Cl)o2)n1,-3,-9,2,-2,-8,-6,.,.,
COc1ccc(/C=C2/SC(=S)N(c3ccc(S(=O)(=O)Nc4nccs4)cc3)C2=O)cc1,56*,-18,2,2,9,-3,.,.,
Cc1nc(N2CCOCC2)c2c(C)c(C(=O)Nc3ccccc3Cl)sc2n1,0,51*,2,1,1,1,-13,-11,
O=C(COC(=O)c1ccccc1Br)NCCC1=CCCCC1,1,-7,0,-2,1,0,.,.,
CC(NC(=O)CCNS(=O)(=O)c1ccccc1)c1ccccc1 (stereo not given),0,51*,-3,-2,-2,3,-4,-9,
CCC12CCCN3CCC4(C(=C(C(=O)OC)C1)Nc1ccccc14)C32 (stereo not given),3,61*,2,-3,-1,-4,-10,-13,
COC(=O)Nc1sc2c(c1C(=O)NCc1ccco1)CCC2,-15,-8,1,0,1,-8,.,.,
O=C(Nc1cccc(S(=O)(=O)NC2=NCCCCC2)c1)C1COc2ccccc2O1 (stereo not given),1,50*,22,7,-3,31,65*,-8,Scp1 DSF=-11
O=C(COC(=O)CCOc1ccccc1)NCc1ccco1,1,102*,6,0,2,22,58*,-14,Scp1 DSF=-1
CCCc1nc2oc3ccccc3c(=O)c2c(=O)n1-c1ccc(C)cc1,3,-8,-2,2,6,9,.,.,
CS(=O)(=O)c1ccc2sc(NC(=O)c3cc4ccccc4o3)nc2c1,3,69*,2,-1,-5,3,29,-16,
O=C1CC(=O)N2N=C(c3ccc([N+](=O)[O-])cc3)SC2=N1,-6,69*,7,3,5,24,68*,-6,Scp1 DSF=6.2*
C/C(=N\N(Cc1ccccc1)c1ccccc1)c1cccnc1,6,2,4,2,-2,2,.,.,
COC(=O)c1ccc(CNC(=O)COC(=O)CC23CC4CC(CC(Br)(C4)C2)C3)cc1,-5,-4,0,1,-3,0,.,.,
Cc1cc(C)n2nc(C(=O)OCC(=O)c3cc(C)n(C)c3C)nc2n1,-1,52*,1,1,0,26,58*,-15,Scp1 DSF=-2
CCC(C)C1Nc2ccc(C(=O)NCCc3ccc(OC)c(OC)c3)cc2NC1=O (stereo not given),-9,-5,-3,2,-2,1,-8,-7,
NCCCC[C@H]1CNC(=S)N1CCCCC1CCCCC1,-2,-3,-3,1,-31,6,.,.,
SMILES,NadD block,Scp1 inh,LMPTP inh,STEP inh,SUMO1 PPI mod,DNMT1 inh,Scp-1 conf,Scp-1 MG ctr,others
C/C=C\C=C/C(=O)Nc1cccc(C2=NOC3(C2)C[C@@H](C(N)=O)N(C(=O)C2(C)CC2)C3)c1 (stereo not given in full),-1,-3,-1,1,-3,-14,.,.,
COc1ccc(OC)c(NC(=O)Cc2coc3ccc4ccccc4c23)c1,-10,-16,4,0,-1,-9,.,.,
Cc1ccc(-c2nnn(CC(=O)N(Cc3cccs3)C(C(=O)NC3CCCC3)c3ccncc3)n2)cc1 (stereo not given),26,13,1,3,45*,-21,.,.,
COC(=O)[C@]1(C)N[C@H](CN(C)C(=O)Nc2ccc(OC)cc2)[C@@H]2C(=O)N(Cc3ccccc3)C(=O)[C@@H]21,2,-11,-1,2,3,3,.,.,
O=C(Oc1ccc(/C=N/NC(=O)c2ccccc2O)cc1)c1ccccc1,22,82*,3,-1,0,-6,70*,-5,Scp1 DSF=-8
COc1ccc(OC)c(/C=N/NC(=O)CC2C(=O)NN=C2C)c1 (stereo not given),-1,-2,0,-1,-8,4,2,-6,
FC(F)(F)c1cnc(C(c2ccccc2)c2ncn[nH]2)c(Cl)c1 (stereo not given),0,98*,-2,-1,3,1,2,-3,
CC(C)n1c(O)c(N=NC(=O)C2COc3ccccc3O2)c2ccccc21 (stereo not given),-3,-1,3,3,-20,-5,.,.,
Cc1noc(C)c1S(=O)(=O)Nc1ccc2c(c1)C(=O)N([C@H](C)CO)C[C@H](C)[C@@H](CN(C)C(=O)Nc1ccc(C(F)(F)F)cc1)O2,14,37,-1,-2,3,6,.,.,
S=c1[nH]nc(COc2ccccc2)n1-c1ccc(Cl)cc1,-2,51*,0,-4,4,4,3,-10,
CCS(=O)(=O)N1Cc2cc(C(=O)NCCOC)nc(-c3cccc(-c4ccncc4)c3)c2[C@H]1CCO,-3,.,-2,.,5,.,.,.,
C=CCC1NS(=O)(=O)O[C@H](CCCC)[C@@H]1O (stereo not given in full),-6,-8,0,-4,9,0,.,.,
COC(=O)c1ccc(/C=N/NC(=O)C(=O)NCC2CCCO2)cc1 (stereo not given),6,-11,-2,-2,-16,0,.,.,
Cc1ccc(NC(=O)CCCN2C(=O)/C(=C/C=C/c3ccccc3)SC2=S)cc1,15,-7,1,1,1,-7,.,.,
O=C(Nc1nccs1)c1ccc2nccnc2c1,9,52*,0,2,18,15,63*,1,Scp1 DSF=-2
Cc1c(CCC(=O)O)c(=O)oc2cc(OCc3cccc(F)c3)ccc12,-2,-5,1,4,12,0,.,.,
